{
  "source": "paper PMC2141641",
  "about": "(The Journal of Cell Biology, 1997)",
  "key": {"[1]": {"system": "CD36 null animals", "conditions": "ref Febbraio, M., O.V. Volpert, N.P. Bouck, and R.L. Silverstein, unpublished data; cited from earlier work"}, "[2]": {"system": "endothelial cells", "conditions": "cited from earlier work"}, "[3]": {"system": "Human dermal microvascular endothelial cells (HMVECs)", "assay": "Endothelial cell migration assay, HMVECs", "assay_type": "cell-based", "conditions": "for inhibition of bFGF-induced HMVEC migration by other CD36 ligands / effect on migration when tested alone: 2 μg/ml", "summary_of_the_method": "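Human dermal microvascular cells (passages 6–9) were serum-starved and then migrated in a Boyden chamber 4 h at 37°C toward bFGF. Collagen I, LDL and copper-oxidized LDL were tested at 2 μg/ml, with or without 10 μg/ml anti-CD36 IgG added to both wells. Quadruplicate wells, two experiments. Counts were normalized to bFGF minus control-medium background. Two-tailed t test was run on raw data.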"}, "[4]": {"system": "neovascularization in vivo", "conditions": "ref O'Reilly et al., 1994; cited from earlier work"}, "[5]": {"system": "Bovine adrenal capillary endothelial cells (BCECs)", "assay": "Endothelial cell migration assay, BCECs", "assay_type": "cell-based", "summary_of_the_method": "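Bovine adrenal capillary cells (DME, 10% donor calf serum, 1% endothelial mitogen; passage 15) were starved overnight in DME/0.1% BSA. 3 × 10^4 cells/well were attached 2 h at 37°C to a gelatinized membrane in an inverted Boyden chamber, then reinverted. GST–CD36 fusion proteins were preincubated with 2 nM TSP-1, warmed to room temperature, and added to the top wells. Migration to bFGF ran 4 h at 37°C. Migrated cells/10 high-power fields counted; normalized to bFGF minus background.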"}, "[6]": {"system": "neovascularization, polyvinyl sponge", "conditions": "polyvinyl sponge assay; ref Good et al., 1990; Tolsma et al., 1993; cited from earlier work"}, "[7]": {"system": "Melanoma cells not transfected with CD36", "conditions": "ref Silverstein et al., 1992; cited from earlier work"}, "[8]": {"system": "CD36-transfected HUVECs", "assay": "Tube formation assay in Matrigel, CD36-transfected HUVECs", "assay_type": "cell-based, human", "conditions": "24 h at 37°C, endogenous TSP-1 expression by clones"}, "[9]": {"system": "CD36-transfected HUVECs", "assay": "Migration assay of CD36-transfected HUVEC clones", "assay_type": "cell-based, human", "conditions": "TSP-1 2 nM, bFGF", "summary_of_the_method": "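HUVECs at passage 2 were lipofected with a CD36 plasmid (30 μg DNA, 5 h, 37°C) and selected in 100 μg/ml G418. Cloned lines were checked for CD36 by flow cytometry. Clones migrated toward bFGF in a Boyden chamber (4 h, 37°C) with 2 nM TSP-1, with or without 10 μg/ml anti-CD36 antibody OKM-5. Four experiments; normalized to bFGF minus background.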"}, "[10]": {"system": "CD36", "conditions": "cited from earlier work"}, "[11]": {"system": "endothelial cells", "conditions": "in vitro; ref Tolsma et al., 1997; cited from earlier work"}, "[12]": {"system": "neovascularization, rodent cornea", "conditions": "rodent cornea assay; ref Good et al., 1990; Tolsma et al., 1993; cited from earlier work"}, "[13]": {"system": "endothelial cells", "conditions": "in vitro; ref Iruela-Arispe et al., 1991; DiPietro et al., 1994; Canfield and Schor, 1995; cited from earlier work"}},
  "data": [
    {"substance": "Angiostatin", "values": [
      {"measurement": "inhibition of corneal neovascularization in CD36 null animals", "setting": "[1]", "value": "not by angiostatin is defective in CD36 null animals"},
      {"measurement": "inhibition of endothelial cell migration in vitro by angiostatin", "setting": "[2]; ref Gately et al., 1996", "value": "well-established inhibitor of endothelial cell migration in vitro"},
      {"measurement": "inhibition of HMVEC migration by angiostatin", "setting": "[3]; angiostatin 2 μg/ml, bFGF, control inhibitor", "value": "inhibition of endothelial cell migration by angiostatin"},
      {"measurement": "inhibition of angiogenesis in vivo by angiostatin", "setting": "[4]", "value": "of angiogenesis in vivo"}
    ]},
    {"substance": "FP93-120: GST–CD36 fusion protein containing the TSP-1 binding region, amino acids 93–120 (YRVRFLAKENVTQDAEDNTVSFLQPNGA; left off: GST, end not stated, kept) [reference compound]", "values": [
      {"measurement": "block of inhibition of migration by Col overlap peptide", "setting": "[5]; Col overlap 30 μM, bFGF, fusion protein preincubated 2 h at 4°C", "value": "blocked the inhibitory effects of Col overlap"}
    ]},
    {"substance": "Thrombospondin-1 [TSP-1]", "values": [
      {"measurement": "inhibition of corneal neovascularization in CD36 null animals", "setting": "[1]", "value": "defective in CD36 null animals"},
      {"measurement": "prevention of neovascularization in vivo, polyvinyl sponge", "setting": "[6]", "value": "able to prevent neovascularization in vivo"},
      {"measurement": "inhibition of bFGF-induced migration by TSP-1, BCEC", "setting": "[5]; TSP-1 2 nM", "value": "TSP-1 inhibition of bFGF-induced migration"},
      {"measurement": "concentrations effective in vitro (inhibition of angiogenesis)", "setting": "[2]; ref Good et al., 1990, Tolsma et al., 1993", "value": "subnanomolar"},
      {"measurement": "concentration inhibiting endothelial cell migration (biphasic dose response)", "setting": "[2]; ref Taraboletti et al., 1990, Tolsma et al., 1993, Gao et al., 1996", "value": "less than 20 nM"},
      {"measurement": "TSP-1 binding to melanoma cells not transfected with CD36", "setting": "[7]", "value": "do not bind TSP-1"},
      {"measurement": "TSP-1 inhibition of tube formation after CD36 transfection", "setting": "[8]", "value": "became sensitive to TSP-1 inhibition of both migration and tube formation"},
      {"measurement": "TSP-1 inhibition of migration of CD36-transfected clone 35", "setting": "[9]; clone 35 (very low CD36)", "value": "refractory to TSP-1 inhibition"},
      {"measurement": "TSP-1 inhibition of migration of CD36-transfected clones 31 and 36", "setting": "[9]; clones 31 and 36 (higher CD36)", "value": "sensitive to TSP-1 inhibition"},
      {"measurement": "interaction of TSP-1 with CD36 amino acids 93–120", "setting": "[10]; minimal region of CD36, ref Pearce et al., 1995", "value": "specific, saturable, and reversible manner"},
      {"measurement": "inhibition of bFGF-induced HMVEC migration by TSP-1", "setting": "[3]; TSP-1 2 nM", "value": "inhibition of bFGF-induced migration of HMVECs by TSP-1"},
      {"measurement": "concentration inhibiting lumen formation", "setting": "[11]", "value": "below 20 nM"},
      {"measurement": "prevention of neovascularization in vivo, rodent cornea", "setting": "[12]", "value": "able to prevent neovascularization in vivo"},
      {"measurement": "concentration inhibiting tube formation", "setting": "[13]", "value": "below 20 nM"}
    ]},
    {"substance": "glutathione-S-transferase [GST, reference compound]", "values": [
      {"measurement": "block of TSP-1 inhibition of bFGF-induced migration", "setting": "[5]; TSP-1 2 nM, fusion protein preincubated 2 h at 4°C, migration 4 h at 37°C", "value": "ineffective"}
    ]},
    {"substance": "human type I collagen [human collagen I]", "values": [
      {"measurement": "inhibition of bFGF-induced HMVEC migration by other CD36 ligands", "setting": "[3]", "value": "inhibited bFGF-induced HMVEC migration"},
      {"measurement": "effect on migration when tested alone", "setting": "[3]", "value": "no significant effect on migration"}
    ]},
    {"substance": "low-density lipoprotein [LDL]", "values": [
      {"measurement": "binding of unoxidized LDL to CD36", "setting": "[10]; ref Endemann et al., 1993", "value": "unable to bind CD36"},
      {"measurement": "inhibition of bFGF-induced HMVEC migration by other CD36 ligands", "setting": "[3]", "value": "failed to influence HMVEC migration"},
      {"measurement": "effect on migration when tested alone", "setting": "[3]", "value": "no significant effect on migration"}
    ]},
    {"substance": "oxidized low-density lipoprotein [OxLDL]", "values": [
      {"measurement": "inhibition of bFGF-induced HMVEC migration by other CD36 ligands", "setting": "[3]", "value": "inhibited bFGF-induced HMVEC migration"},
      {"measurement": "effect on migration when tested alone", "setting": "[3]", "value": "no significant effect on migration"},
      {"measurement": "concentration below which ineffective at inhibiting migration", "setting": "[3]; bFGF-induced HMVEC migration, data not shown", "value": "below 0.1 nM"}
    ]}
  ]
}
